Assay results taken from ChEMBL document CHEMBL1121733, “Synthesis and evaluation of ureido- and vinylureidopenicillins as inhibitors of intraruminal lactic acid production” (J Med Chem, 1981).
Converted amounts (≈) assume the structure as drawn.

How the values were obtained:
[1] = Percent inhibition of lactic acid production by the compound at 5 p.p.m.; format: functional; design: scale not given: the % may be the effect or the level left
Summary of the method: (§1)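 Screen at 50, 5 and 0.5 µg/mL of incubation contents in strained bovine rumen fluid mixed 1:1 with CO2-saturated glucose/trypticase buffer, 5.5 h at 39 °C. Stopped with metaphosphoric acid, l(+)-lactate measured enzymatically. Expressed as lactate production as % of control incubations without compound.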

[2] = Lipophilicity estimated on reversed phase TLC; format: physicochemical; conditions: silicone oil-coated silica gel plates, 30% MeOH in pH 7.0 buffer
Summary of the method: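 Reversed-phase TLC on silica gel G plates dipped in 20 vol % silicone oil in hexane and dried. Mobile phase 30 vol % MeOH in pH 7.0 buffer. ΔR_M measured against a reference compound run on every plate, averaged over 2–6 plates.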

[3] = Percent inhibition of lactic acid production by the compound at 50 p.p.m.; format: functional; design: scale not given: the % may be the effect or the level left; summary of the method: as §1
[4] = Percent inhibition of lactic acid production by the compound at 0.5 p.p.m.; format: functional; design: scale not given: the % may be the effect or the level left; summary of the method: as §1
Staphylococcus aureus [5] = experiment: In vitro Minimum inhibitory concentration against Staphylococcus aureus ATCC 6538P (penicillin G sensitive); format: functional
Summary of the method: (§2)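 Twofold broth microdilution from 200 to 0.0008 µg/mL in brain–heart infusion broth with 0.066 g/L tetrazolium chloride. Inoculum was 1 µL of a 1:10 dilution of an 18 h, 37 °C culture. Plates incubated 16 h at 37 °C, with growth read as red precipitate. Triplicate trays per compound per organism.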

Streptococcus pyogenes = experiment: In vitro Minimum inhibitory concentration against Streptococcus pyogenes ATCC 8668; format: functional; summary of the method: as §2
Staphylococcus aureus [6] = experiment: (§3) In vitro Minimum inhibitory concentration against Staphylococcus penicillin G resistant); format: functional, staphylococcus pureus
Summary of the method: (§4)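 Broth microdilution in brain–heart infusion broth with 0.066 g/L tetrazolium chloride. Serial twofold dilutions from 200 to 0.0008 µg/mL. Inoculum: 1 µL of a 1:10 dilution of an 18 h, 37 °C culture. Incubated 16 h at 37 °C; growth read as red precipitate. MIC taken from triplicate trays per compound per organism.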

Escherichia coli = experiment: In vitro Minimum inhibitory concentration against Escherichia coli ATCC 25922; format: functional; summary of the method: as §2
Enterococcus faecium = experiment: In vitro Minimum inhibitory concentration against Streptococcus faecium ATCC 8043-2; format: functional; summary of the method: as §2
[7] = Effective inhibition concentration for reduction of lactic acid production to less than 10% of control; format: functional
Summary of the method: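 Bovine rumen fluid from a fistulated animal, strained through cheesecloth, mixed 1:1 with CO2-saturated buffer (glucose 27 g/L, trypticase 1.50 g/L, Na2HPO4 4.26 g/L). Compounds retested from 0.5 mg/mL stock serially diluted to 0.004 mg/mL, duplicate tubes, 5.5 h at 39 °C. Stopped with 25% metaphosphoric acid, centrifuged, l(+)-lactate measured enzymatically. Value is the minimum concentration giving lactate below 10% of no-compound control.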

[8] = Effective inhibition concentration for reduction of propionic acid production to less than 95% of control; format: functional
Summary of the method: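 Rumen fluid from a fistulated bovine, strained and mixed 1:1 with CO2-saturated buffer with moderate substrate at normal intraruminal pH (volatile fatty acid model). Retest dilutions from 0.5 mg/mL stock down to 0.004 mg/mL, triplicate tubes, 9 h. Stopped with 25% metaphosphoric acid, centrifuged, propionate measured by GC-FID. Value is the minimum concentration giving propionate below 95% of control.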

Staphylococcus aureus [9] = experiment: as §3; format: functional; summary of the method: as §4

| Delta RM [2] | Structure (SMILES) | Control [1] | Control [3] | Control [4] | MIC (Staphylococcus aureus [5]) | MIC (Streptococcus pyogenes) | MIC (Staphylococcus aureus [6]) | MIC (Escherichia coli) | MIC (Enterococcus faecium) | Concentration [7] | Dose [8] | MIC (Staphylococcus aureus [9]) |
| --- | --- | --- | --- | --- | --- | --- | --- | --- | --- | --- | --- | --- |
| 0.66 | CC1(C)SC2C(NC(=O)N/C=C/c3cccc4ccccc34)C(=O)N2[C@H]1C(=O)[O-].[Na+] (some centres not stated) | 0% | 3% | 111% | – | – | – | – | – | – | – | – |
| -0.2 | CC1(C)SC2C(NC(=O)N/C=C/c3cccs3)C(=O)N2[C@H]1C(=O)[O-].[Na+] (some centres not stated) | 52% | 0% | 102% | – | – | – | – | – | – | – | – |
| -0.29 | CC1(C)SC2C(NC(=O)NC3CC3c3ccccc3)C(=O)N2[C@H]1C(=O)[O-].[Na+] (some centres not stated) | 4% | 8% | 104% | – | – | – | – | – | – | – | – |
| 0.3 | C/C(=C\NC(=O)NC1C(=O)N2C1SC(C)(C)[C@@H]2C(=O)[O-])c1ccccc1.[Na+] (some centres not stated) | 5% | 0% | 87% | – | – | – | – | – | – | – | – |
| 0.69 | CC1(C)SC2C(NC(=O)N/C=C/c3cccc(Br)c3)C(=O)N2[C@H]1C(=O)[O-].[Na+] (some centres not stated) | 0% | 3% | 142% | – | – | – | – | – | – | – | – |
| -0.75 | CC1(C)SC2C(NC(=O)Nc3ccccc3)C(=O)N2[C@H]1C(=O)[O-].[Na+] (some centres not stated) | 110% | 3% | 96% | – | – | – | – | – | – | – | – |
| 1.44 | CC1(C)SC2C(NC(=O)N/C=C/c3ccc(Cl)c(Cl)c3)C(=O)N2[C@H]1C(=O)[O-].[Na+] (some centres not stated) | 106% | 1% | 107% | – | – | – | – | – | – | – | – |
| -2 | CC(C)NC(=O)NC1C(=O)N2C1SC(C)(C)[C@@H]2C(=O)[O-].[Na+] (some centres not stated) | 119% | 7% | 108% | – | – | – | – | – | – | – | – |
| -0.01 | CC1(C)SC2C(NC(=O)Nc3ccc(Cl)cc3)C(=O)N2[C@H]1C(=O)[O-].[Na+] (some centres not stated) | 112% | 2% | 102% | – | – | – | – | – | – | – | – |
| -0.26 | CC1(C)SC2C(NC(=O)N/C=C/c3ccco3)C(=O)N2[C@H]1C(=O)[O-].[Na+] (some centres not stated) | 89% | 3% | 101% | – | – | – | – | – | – | – | – |
| 0.43 | CCOc1ccc(/C=C/NC(=O)NC2C(=O)N3C2SC(C)(C)[C@@H]3C(=O)[O-])cc1.[Na+] (some centres not stated) | 1% | 1% | 0% | – | – | – | – | – | 0.31 µg/mL | > 10 µg/mL | – |
| 0.5 | Cc1ccc(/C=C/NC(=O)NC2C(=O)N3C2SC(C)(C)[C@@H]3C(=O)[O-])cc1.[Na+] (some centres not stated) | 2% | 2% | 0% | – | – | – | – | – | 0.31 µg/mL | > 10 µg/mL | – |

The remaining lines, values behind:

| Structure (SMILES) | Delta RM [2] | Control [1] | Control [3] | Control [4] | MIC (Staphylococcus aureus [5]) | MIC (Streptococcus pyogenes) | MIC (Staphylococcus aureus [6]) | MIC (Escherichia coli) | MIC (Enterococcus faecium) | Concentration [7] | Dose [8] | MIC (Staphylococcus aureus [9]) |
| --- | --- | --- | --- | --- | --- | --- | --- | --- | --- | --- | --- | --- |
| CC1(C)S[C@@H]2[C@H](NC(=O)Cc3ccccc3)C(=O)N2[C@H]1C(=O)O [PENICILLIN G] | – | – | – | – | 0.05 µg/mL (≈ 0.15 µM) | 0.01 µg/mL (≈ 0.0299 µM) | 50 µg/mL (≈ 150 µM) | 25 µg/mL (≈ 74.8 µM) | 0.4 µg/mL (≈ 1.2 µM) | – | – | – |
| CC1(C)SC2C(NC(=O)N/C=C/C3CCCCC3)C(=O)N2[C@H]1C(=O)[O-].[Na+] (some centres not stated) | 0.77 | 2% | 2% | 0% | 0.4 µg/mL | 0.2 µg/mL | 50 µg/mL | > 200 µg/mL | 50 µg/mL | 0.31 µg/mL | 2.5 µg/mL | – |
| CC(C)(C)c1ccc(/C=C/NC(=O)NC2C(=O)N3C2SC(C)(C)[C@@H]3C(=O)[O-])cc1.[Na+] (some centres not stated) | 1.31 | – | – | – | 3.12 µg/mL | 1.6 µg/mL | 100 µg/mL | > 200 µg/mL | > 200 µg/mL | – | – | – |
| CCOC(=O)c1ccc(NC(=O)NC2C(=O)N3C2SC(C)(C)[C@@H]3C(=O)O)cc1 (some centres not stated) | – | 95% | 3% | 101% | – | – | – | – | – | – | – | – |
| CC1(C)SC2C(NC(=O)NCCc3ccc4ccccc4c3)C(=O)N2[C@H]1C(=O)[O-].[Na+] (some centres not stated) | 0.89 | 7% | 9% | 2% | 0.1 µg/mL | 0.05 µg/mL | 25 µg/mL | > 200 µg/mL | 6.25 µg/mL | 0.31 µg/mL | > 10 µg/mL | – |
| CC1(C)SC2C(NC(=O)NCc3ccc4ccccc4c3)C(=O)N2[C@H]1C(=O)[O-].[Na+] (some centres not stated) | 0 | 4% | 9% | 4% | 0.05 µg/mL | 0.05 µg/mL | – | > 200 µg/mL | 3.12 µg/mL | 0.08 µg/mL | 5 µg/mL | 50 µg/mL |
| CC1(C)SC2C(NC(=O)NCCc3ccccc3)C(=O)N2[C@H]1C(=O)[O-].[Na+] (some centres not stated) | -0.6 | 6% | 9% | 4% | 0.1 µg/mL | 0.1 µg/mL | – | 100 µg/mL | 3.12 µg/mL | 0.31 µg/mL | 5 µg/mL | 50 µg/mL |
| CC(C)(C)c1ccc(/C=C/NC(=O)NC2C(=O)N3C2SC(C)(C)[C@@H]3C(=O)O)cc1.CCN(CC)CC (some centres not stated) | 1.31 | – | – | – | – | – | – | – | – | – | – | – |
| CC(C)(C)c1ccc(/C=C/NC(=O)NC2C(=O)N3C2SC(C)(C)[C@@H]3C(=O)O)cc1 (some centres not stated) | – | 0% | 0% | 0% | – | – | – | – | – | 0.16 µg/mL | > 10 µg/mL | – |
| CC1(C)SC2C(NC(=O)N/C=C/c3ccc4c(c3)OCO4)C(=O)N2[C@H]1C(=O)[O-].[Na+] (some centres not stated) | -0.06 | 0% | 4% | 0% | 6.25 µg/mL | 1.6 µg/mL | 50 µg/mL | 100 µg/mL | 200 µg/mL | 0.16 µg/mL | > 10 µg/mL | – |
| COc1cc(/C=C/NC(=O)NC2C(=O)N3C2SC(C)(C)[C@@H]3C(=O)[O-])cc(OC)c1OC.[Na+] (some centres not stated) | -0.45 | 2% | 8% | 105% | – | – | – | – | – | – | – | – |
| CC1(C)SC2C(NC(=O)N/C=C/c3ccc(Cl)cc3)C(=O)N2[C@H]1C(=O)[O-].[Na+] (some centres not stated) | 0.58 | 2% | 10% | 0% | 6.25 µg/mL | 3.12 µg/mL | 50 µg/mL | > 200 µg/mL | > 200 µg/mL | 1.25 µg/mL | > 10 µg/mL | – |
| CC1(C)SC2C(NC(=O)NC3CCCCC3)C(=O)N2[C@H]1C(=O)[O-].[Na+] (some centres not stated) | -0.62 | 0% | 2% | 99% | – | – | – | – | – | – | – | – |
| CC1(C)SC2C(NC(=O)N/C=C/c3ccc4ccccc4c3)C(=O)N2[C@H]1C(=O)[O-].[Na+] (some centres not stated) | 1.05 | 2% | 8% | 1% | 3.12 µg/mL | 3.12 µg/mL | 100 µg/mL | > 200 µg/mL | 200 µg/mL | 0.31 µg/mL | > 10 µg/mL | – |
